Experimental data as given in ChEMBL document CHEMBL1773037, “Evaluation of superior BACE1 cleavage sequences containing unnatural amino acids” (Bioorg Med Chem, 2011).

Substrate: CC[C@H](C)[C@H](N)C(=O)N[C@@H](CCCCN)C(=O)N[C@H](C(=O)N[C@@H](CCC(=O)O)C(=O)N[C@@H](CCC(=O)O)C(=O)N[C@H](C(=O)N[C@@H](CO)C(=O)N[C@@H](CCC(=O)O)C(=O)N[C@H](C(=O)N[C@@H](CC(N)=O)C(=O)N[C@@H](CC(C)C)C(=O)N[C@@H](CC(=O)O)C(=O)N[C@@H](C)C(=O)N[C@@H](CCC(=O)O)C(=O)N[C@@H](Cc1ccccc1)C(=O)N[C@@H](CCCNC(=N)N)C(=O)N[C@@H](Cc1cnc[nH]1)C(=O)N[C@@H](CC(=O)O)C(=O)N[C@@H](CO)C(=O)NCC(N)=O)C(C)C)[C@@H](C)CC)[C@@H](C)O
Experiment: Activity of recombinant BACE assessed as substrate cleavage at 105 uM after 15 mins by HPLC analysis
Method in brief: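 Kinetic run: rBACE1 (33 nM) added to eicosapeptide amide at final concentrations 0–105, 37 °C, 15 min. Aliquots analysed by HPLC, and initial rates taken from the decrease in substrate peak area. Km obtained from a plot of [S]/v versus [S]. Measurements done three times and averaged.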

B1: Beta-secretase 1 (Homo sapiens), P56817 (protein)
chain: MAQALPWLLLWMGAGVLPAHGTQHGIRLPLRSGLGGAPLGLRLPRETDEEPEEPGRRGSFVEMVDNLRGKSGQGYYVEMTVGSPPQTLNILVDTGSSNFAVGAAPHPFLHRYYQRQLSSTYRDLRKGVYVPYTQGKWEGELGTDLVSIPHGPNVTVRANIAAITESDKFFINGSNWEGILGLAYAEIARPDDSLEPFFDSLVKQTHVPNLFSLQLCGAGFPLNQSEVLASVGGSMIIGGIDHSLYTGSLWYTPIRREWYYEVIIVRVEINGQDLKMDCKEYNYDKSIVDSGTTNLRLPKKVFEAAVKSIKAASSTEKFPDGFWLGEQLVCWQAGTTPWNIFPVISLYLMGEVTNQSFRITILPQQYLRPVEDVATSQDDCYKFAISQSSTGTVMGAVIMEGFYVVFDRARKRIGFAVSACHVHDEFRTAAVEGPFVTLDMEDCGYNIPQTDESTLMTIAYVMAAICALFMLPLCLMVCQWRCLRCLRQQHDDFADDISLLK
**Q.** Which Km does the source give for B1 here?
**A.** The Km was 5.5 µM.

**Q.** What about the kcat of the same protein?
**A.** The kcat was 1720 s⁻¹.
